Assay results as given in ChEMBL document CHEMBL3286357, “Design, synthesis and pharmacological evaluation of novel substituted quinoline-2-carboxamide derivatives as human dihydroorotate dehydrogenase (hDHODH) inhibitors and anticancer agents” (Eur J Med Chem, 2014).

Key:
[1] = Retention time of compound by HPLC analysis; assay type: physicochemical
[2] = Antiproliferative activity against human Hep3B cells at 0.41 ug/ml for 24 hrs by MTT assay; assay type: functional, Hep 3B2
Outline: (§1)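 HEP-3B or A-375 cells were grown in DMEM with 10% FBS, 5% HBSS, penicillin, streptomycin and amphotericin B at 37 C and 5% CO2. Cells were seeded at 2 × 10^4 per well and preincubated for 24 h. They were then exposed to ten 1:3 serial dilutions from a top concentration of 100, made from 2% DMSO stocks. MTT was added for 3 h, formazan was dissolved in DMSO, and A550 was read. Wells were run in triplicate across three independent experiments. IC50 came from dose-response curves.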

[3] = test system: A-375; test: Antiproliferative activity against human A375 cells at 0.05 ug/ml for 24 hrs by MTT assay; assay type: functional; details: A-375, 24 h; outline: as §1
[4] = molecular target: Dihydroorotate dehydrogenase (quinone), mitochondrial (Homo sapiens, UniProt Q02127); test: Inhibition of recombinant human DHODH activity after 20 mins by DCIP dye based colorimetric analysis in presence of 1 mM L-dihydroorotate and 0.1 mM CqD
[5] = test system: A-375; test: Antiproliferative activity against human A375 cells at 1.23 ug/ml for 24 hrs by MTT assay; assay type: functional; details: A-375, 24 h; outline: as §1
[6] = test system: A-375; test: Antiproliferative activity against human A375 cells at 3.7 ug/ml for 24 hrs by MTT assay; assay type: functional; details: A-375, 24 h; outline: as §1
[7] = Antiproliferative activity against human Hep3B cells at 0.14 ug/ml for 24 hrs by MTT assay; assay type: functional, Hep 3B2; outline: as §1
[8] = test system: A-375; test: Antiproliferative activity against human A375 cells at 0.41 ug/ml for 24 hrs by MTT assay; assay type: functional; details: A-375, 24 h; outline: as §1
[9] = test system: HEP-3B (human hepatoma); test: Antiproliferative activity against human Hep3B cells for 24 hrs by MTT assay
[10] = test system: A-375; test: Antiproliferative activity against human A375 cells at 100 ug/ml for 24 hrs by MTT assay; assay type: functional; details: A-375, 24 h; outline: as §1
[11] = Antiproliferative activity against human Hep3B cells at 1.23 ug/ml for 24 hrs by MTT assay; assay type: functional, Hep 3B2; outline: as §1
[12] = Antiproliferative activity against human Hep3B cells at 100 ug/ml for 24 hrs by MTT assay; assay type: functional, Hep 3B2; outline: as §1
[13] = Antiproliferative activity against human Hep3B cells at 33.33 ug/ml for 24 hrs by MTT assay; assay type: functional, Hep 3B2; outline: as §1
[14] = test system: A-375 (human melanoma); test: Antiproliferative activity against human A375 cells for 24 hrs by MTT assay; details: A-375, 24 h
[15] = Antiproliferative activity against human Hep3B cells at 0.01 ug/ml for 24 hrs by MTT assay; assay type: functional, Hep 3B2; outline: as §1
[16] = test system: A-375; test: Antiproliferative activity against human A375 cells at 33.33 ug/ml for 24 hrs by MTT assay; assay type: functional; details: A-375, 24 h; outline: as §1
[17] = test system: A-375; test: Antiproliferative activity against human A375 cells at 0.02 ug/ml for 24 hrs by MTT assay; assay type: functional; details: A-375, 24 h; outline: as §1
[18] = test system: A-375; test: Antiproliferative activity against human A375 cells at 0.01 ug/ml for 24 hrs by MTT assay; assay type: functional; details: A-375, 24 h; outline: as §1
[19] = Antiproliferative activity against human Hep3B cells at 0.02 ug/ml for 24 hrs by MTT assay; assay type: functional, Hep 3B2; outline: as §1
[20] = Antiproliferative activity against human Hep3B cells at 0.05 ug/ml for 24 hrs by MTT assay; assay type: functional, Hep 3B2; outline: as §1
[21] = test system: A-375; test: Antiproliferative activity against human A375 cells at 0.14 ug/ml for 24 hrs by MTT assay; assay type: functional; details: A-375, 24 h; outline: as §1
[22] = Antiproliferative activity against human Hep3B cells at 3.7 ug/ml for 24 hrs by MTT assay; assay type: functional, Hep 3B2; outline: as §1
[23] = test system: A-375; test: Antiproliferative activity against human A375 cells at 11.11 ug/ml for 24 hrs by MTT assay; assay type: functional; details: A-375, 24 h; outline: as §1
[24] = Antiproliferative activity against human Hep3B cells at 11.11 ug/ml for 24 hrs by MTT assay; assay type: functional, Hep 3B2; outline: as §1

Dihydroorotate dehydrogenase (quinone), mitochondrial, sequence (Q02127 whole entry): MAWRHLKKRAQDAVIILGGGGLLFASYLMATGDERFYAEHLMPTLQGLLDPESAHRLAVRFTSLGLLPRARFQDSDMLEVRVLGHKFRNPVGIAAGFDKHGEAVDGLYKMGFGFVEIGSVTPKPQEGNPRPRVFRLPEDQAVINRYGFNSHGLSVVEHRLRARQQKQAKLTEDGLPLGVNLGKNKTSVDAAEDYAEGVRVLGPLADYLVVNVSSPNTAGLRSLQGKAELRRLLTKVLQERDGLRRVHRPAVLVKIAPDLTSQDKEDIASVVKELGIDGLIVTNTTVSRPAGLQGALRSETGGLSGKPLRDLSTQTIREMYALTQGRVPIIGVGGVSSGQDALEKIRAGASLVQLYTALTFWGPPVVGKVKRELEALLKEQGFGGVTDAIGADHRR

Structure (SMILES) | Retention_time [1] [min] | inhibition at 0.41 µg/mL [2] [%] | inhibition at 0.05 µg/mL [3] [%] | inhibition at 1.23 µg/mL [5] [%] | inhibition at 3.7 µg/mL [6] [%] | inhibition at 0.14 µg/mL [7] [%] | inhibition at 0.41 µg/mL [8] [%] | IC50 [9] [µM] | inhibition at 100 µg/mL [10] [%] | inhibition at 1.23 µg/mL [11] [%] | inhibition at 100 µg/mL [12] [%] | inhibition at 33.33 µg/mL [13] [%] | IC50 [14] [µM] | inhibition at 0.01 µg/mL [15] [%] | inhibition at 33.33 µg/mL [16] [%] | inhibition at 0.02 µg/mL [17] [%] | inhibition at 0.01 µg/mL [18] [%] | inhibition at 0.02 µg/mL [19] [%] | inhibition at 0.05 µg/mL [20] [%] | inhibition at 0.14 µg/mL [21] [%] | further results
COc1ccc2nc(C(=O)Nc3ccc(-c4ccccc4)cc3)c(C)c(O)c2c1 | 6.4 | 7.58 | 1.98 | 18.7 | 27.2 | 3.52 | 7.62 | 50.6 | 66.9 | 14.2 | 79.3 | 48.4 | 18.1 | 0.35 | 46.2 | 0.56 | 0.13 | 0.96 | 1.23 | 3.05 | IC50 [4]: 2.28 µM; inhibition at 3.7 µg/mL [22]: 23.5%; inhibition at 11.11 µg/mL [23]: 36.2%; inhibition at 11.11 µg/mL [24]: 36.2%
Cc1ccc2nc(C(=O)Nc3c(F)cc(-c4cccc(F)c4)cc3F)c(C)c(O)c2c1 | 8.8 | 5.25 | 0.96 | 3.04 | 16.2 | 2.34 | 1.35 | 90.5 | 56.4 | 11.2 | 68.3 | 37.3 | > 100 | 0.22 | 26.5 | 0.38 | 0.1 | 0.98 | 1.52 | 1.06 | inhibition at 3.7 µg/mL [22]: 19.2%; inhibition at 11.11 µg/mL [23]: 17.9%; inhibition at 11.11 µg/mL [24]: 25.5%
CCc1ccc2nc(C(=O)Nc3c(F)cc(-c4cccc(F)c4)cc3F)c(C)c(O)c2c1 | 6.3 | 16.2 | 0.68 | 12.2 | 17.9 | 11.2 | 3.56 | 8.13 | 47.2 | 23.5 | 63.2 | 56.3 | 15.8 | 0.74 | 28.4 | -0.12 | -0.35 | 2.05 | 5.62 | 1.57 | IC50 [4]: 3.21 µM; inhibition at 3.7 µg/mL [22]: 31.2%; inhibition at 11.11 µg/mL [23]: 26.4%; inhibition at 11.11 µg/mL [24]: 46.3%
COc1ccc2nc(C(=O)Nc3c(F)cc(-c4cccc(F)c4)cc3F)c(C)c(O)c2c1 | 7.1 | 4.5 | 6.38 | 36.2 | 49.9 | 2.68 | 28.7 | 6.98 | 96.8 | 13.3 | 46.2 | 31.2 | 5.03 | 0.105 | 64.9 | 2.13 | 0.79 | 0.87 | 1.35 | 11.6 | IC50 [4]: 0.94 µM; inhibition at 3.7 µg/mL [22]: 25.2%; inhibition at 11.11 µg/mL [23]: 57.2%; inhibition at 11.11 µg/mL [24]: 29.3%
Cc1c(C(=O)Nc2c(F)cc(-c3cccc(F)c3)cc2F)nc2ccc(C(F)(F)F)cc2c1O | 7 | 9.38 | 3.47 | 21.2 | 34.3 | 2.65 | 16.5 | 12.6 | 95.2 | 15.3 | 68.4 | 45.2 | 29.9 | -0.33 | 61.3 | 1.28 | 0.16 | 0.06 | 1.35 | 9.37 | IC50 [4]: 6.09 µM; inhibition at 3.7 µg/mL [22]: 31.2%; inhibition at 11.11 µg/mL [23]: 46.3%; inhibition at 11.11 µg/mL [24]: 36.2%
CCOc1ccc2nc(C(=O)Nc3c(F)cc(-c4cccc(F)c4)cc3F)c(C)c(C(=O)O)c2c1 | 6.8 | 5.34 | 1.96 | 26.6 | 35.2 | 2.06 | 11.2 | 14.9 | 72.3 | 17.9 | 65.3 | 38.6 | 5.8 | -0.12 | 51.2 | 1.02 | 0.3 | 0.05 | 0.98 | 3.05 | IC50 [4]: 2.83 µM; inhibition at 3.7 µg/mL [22]: 26.5%; inhibition at 11.11 µg/mL [23]: 48.3%; inhibition at 11.11 µg/mL [24]: 33.2%
Cc1c(C(=O)Nc2c(F)cc(-c3cccc(F)c3)cc2F)nc2ccc(OC(F)(F)F)cc2c1C(=O)O | 6.9 | 15.3 | 1.06 | 24.4 | 37.9 | 7.28 | 15.2 | 22 | 68.8 | 21.2 | 75.3 | 46.2 | 4.8 | 0.45 | 53.1 | 0.95 | -0.11 | 1.22 | 3.05 | 3.06 | IC50 [4]: 1.5 µM; inhibition at 3.7 µg/mL [22]: 29.8%; inhibition at 11.11 µg/mL [23]: 42.4%; inhibition at 11.11 µg/mL [24]: 37.3%
Cc1c(C(=O)Nc2c(F)cc(-c3cccc(F)c3)cc2F)nc2ccc(C(F)(F)F)cc2c1C(=O)O | 6.8 | 6.42 | 1.04 | 18.3 | 27.8 | 2.13 | 7.82 | 42.8 | 61.3 | 17.2 | 72.3 | 43.3 | 7.57 | 0.2 | 51 | 0.37 | 0.12 | 1.15 | 1.68 | 2.56 | IC50 [4]: 3.44 µM; inhibition at 3.7 µg/mL [22]: 21.3%; inhibition at 11.11 µg/mL [23]: 45.4%; inhibition at 11.11 µg/mL [24]: 31.2%
